Test results from ChEMBL document CHEMBL1132695, “2-(diethylamino)thieno1,3ŏxazin-4-ones as stable inhibitors of human leukocyte elastase” (J Med Chem, 1999).

Key:
Neutrophil elastase [1] = target: T1, Neutrophil elastase (Homo sapiens, UniProt P08246); assay: (§1) Inhibitory activity against human leukocyte elastase
T1 sequence (P08246 whole entry): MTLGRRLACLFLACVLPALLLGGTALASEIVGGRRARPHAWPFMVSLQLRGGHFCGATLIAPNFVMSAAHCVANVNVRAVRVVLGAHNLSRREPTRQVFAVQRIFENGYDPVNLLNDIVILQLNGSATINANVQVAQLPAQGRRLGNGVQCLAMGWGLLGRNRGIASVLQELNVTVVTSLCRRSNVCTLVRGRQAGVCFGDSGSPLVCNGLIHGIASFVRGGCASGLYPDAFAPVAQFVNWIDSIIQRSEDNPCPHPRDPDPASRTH
Procedure, shortened: (§2)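 Elastase purified from human leukocytes by affinity chromatography; enzyme stock diluted into 50 mM sodium phosphate, 500 mM NaCl, pH 7.8. Substrate Suc-Ala-Ala-Pro-Val-pNA at 100 μM final (1.3 Km); inhibitor in DMSO added to cuvette. Progress-curve method at 25 °C, at least five inhibitor concentrations for oxazinones (single 2 μM for thiazinones); curves fitted for kobs, giving Kd, Ki, kon (acylation) and koff (deacylation).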

Neutrophil elastase [2] = target: T1, Neutrophil elastase; assay: as §1; procedure, shortened: as §2; remark: listed apart in the source
[3] = The alkaline hydrolysis second order rate constant(K OH) taken as log K.
[4] = target: T2, Neutrophil elastase (Homo sapiens) (UniProt P08246); assay: Kon was the acylation association equilibrium rate constant of a competitive inhibition of human leukocyte elastase(HLE).; procedure, shortened: as §2
T2 sequence (whole entry): T1 sequence (P08246 whole entry)

[5] = target: T2, Neutrophil elastase (Homo sapiens); assay: Koff was the deacylation association equilibrium rate constant of a competitive inhibition human leukocyte elastase(HLE).; procedure, shortened: as §2
[6] = The alkaline hydrolysis second order rate constant(K OH) of the compound; type: ADME
Procedure, shortened: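 Spectrophotometric hydrolysis in aqueous buffer pH 11.25 at 25 °C; loss of long-wavelength UV chromophore followed at 335 nm as first-order exponential decay. Compounds from DMSO stocks, final 15–20 μM, 5% DMSO final. Second-order rate constant kOH- calculated from first-order rates.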

Neutrophil elastase [7] = target: T1, Neutrophil elastase; assay: as §1; procedure, shortened: as §2; remark: listed apart in the source

SMILES | Ki (Neutrophil elastase [1]) | Ki (Neutrophil elastase [2]) | Log K [3] | k on [4] | k off [5] | K [6] | Kd (Neutrophil elastase [2]) | Ki (Neutrophil elastase [7])
CCN(CC)c1nc2sc3c(c2c(=O)o1)CCC3 | 0.0126 µM | 0.013 µM | -1.03 | 3600 M⁻¹ s⁻¹ | 4.5e-05 s⁻¹ | 0.094 M⁻¹ s⁻¹ |  | 
CCN(CC)c1nc2scc(C)c2c(=O)o1 | 0.447 µM | 0.45 µM | -1.14 | 140 M⁻¹ s⁻¹ | 6.4e-05 s⁻¹ | 0.073 M⁻¹ s⁻¹ | 5.5 µM | 
CCN(CC)c1nc2sc3c(c2c(=O)o1)C(C)CCC3 (stereo not drawn) | 0.204 µM | 0.21 µM | -1.41 | 63 M⁻¹ s⁻¹ | 1.3e-05 s⁻¹ | 0.039 M⁻¹ s⁻¹ |  | 
CCN(CC)c1nc2sc(C(N)=O)c(C)c2c(=O)o1 | 0.0912 µM | 0.091 µM | -0.4 | 4000 M⁻¹ s⁻¹ | 0.00036 s⁻¹ | 0.4 M⁻¹ s⁻¹ | 0.62 µM | 
CCN(CC)c1nc2sccc2c(=O)o1 | 0.257 µM | 0.26 µM | -0.91 | 530 M⁻¹ s⁻¹ | 0.00014 s⁻¹ | 0.12 M⁻¹ s⁻¹ |  | 
CCN(CC)c1nc2scc(C(C)C)c2c(=O)o1 | 0.0132 µM | 0.013 µM | -1.27 | 10000 M⁻¹ s⁻¹ | 0.00013 s⁻¹ | 0.054 M⁻¹ s⁻¹ |  | 
CCN(CC)c1nc2ccccc2c(=O)o1 | 0.302 µM | 0.31 µM | 0.77 | 2600 M⁻¹ s⁻¹ | 0.00079 s⁻¹ | 5.9 M⁻¹ s⁻¹ |  | 
CCN(CC)c1nc2ccsc2c(=O)o1 |  | 0.13 µM | -0.95 | 330 M⁻¹ s⁻¹ | 4.3e-05 s⁻¹ | 0.11 M⁻¹ s⁻¹ |  | 0.132 µM
CCN(CC)c1nc2sc3ccccc3c2c(=O)o1 | 0.00575 µM | 0.0058 µM | -1.13 | 9500 M⁻¹ s⁻¹ | 5.5e-05 s⁻¹ | 0.075 M⁻¹ s⁻¹ |  | 
CCN(CC)c1nc2sc3c(c2c(=O)o1)CCCCC3 | 0.0437 µM | 0.044 µM | -1.42 | 990 M⁻¹ s⁻¹ | 4.3e-05 s⁻¹ | 0.038 M⁻¹ s⁻¹ |  | 
CCN(CC)c1nc2sc3c(c2c(=O)o1)CCCC3 | 0.0126 µM | 0.013 µM | -1.49 | 2500 M⁻¹ s⁻¹ | 3.2e-05 s⁻¹ | 0.032 M⁻¹ s⁻¹ |  | 
